From PubChem BioAssay
ARFGAP1 inhibitor – inhibitors of rat ARFGAP1 GAP activity, primary screen, biochemical, fluorescence polarization, GDP tracer; 360,000 tested, 0.26% active; Arfgap1-stimulated ARF1 GTP hydrolysis, GDP FP detection; AID 651572, 2012; inhibition, % at 16.5 µM; ADP-ribosylation factor GTPase-activating protein 1 (Rattus norvegicus), Q62848;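 active = inhibition above a per-plate limit, mean inhibition of low control wells plus 3 SD, cut at about 25% in these data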;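 also: 0% = DMSO wells with enzyme and 100% = wells lacking Arfgap1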
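Repeats: one replicate per compound; assay system: rat Arfgap1 catalytic domain, aa 1-136; times: enzyme reaction 120 min at 25 °C after 20 min preincubation; detection: FP of antibody-bound GDP Alexa 633 tracer, ex 620/em 688 nm; benchmarks: high control wells lacking Arfgap1, low control full reaction with DMSO; reagent: human ARF1(Δ1-17)-GTP substrate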
ASAP1 GAP inh – inhibitors of human ASAP1 ArfGAP activity, primary screen, biochemical, fluorescence polarization; ASAP1-stimulated ARF1 GTP hydrolysis, GDP FP detection; 360,000 tested, 0.19% active; inhibition, % at 16.5 µM; Arf-GAP with SH3 domain, ANK repeat and PH domain-containing protein 1 (Homo sapiens), …; in the data active = inhibition above about 25%;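 also: 0% = vehicle with enzyme and substrate and 100% = no enzyme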
GalR3 antagonist – GalR3 antagonists in HEK293 cells, primary screen, cell-based, fluorescence readout; Galanin receptor type 3 (Homo sapiens), O60755; HEK293 GalR3-CNG cAMP membrane potential fluorescence; galR3 body fused to GalR1 C-terminus; inhibition, % at 3 µM; 360,000 tested, 0.44% active; AID 651719, 2012;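 active = inhibition above the screen-wide average plus 3 SD, cut at about 13% in these data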;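 also: forskolin and galanin both at EC90 stimulate the cells; cAMP rise reported by CNG channel membrane potential dye signal; 0% = forskolin plus galanin with DMSO and 100% = forskolin alone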
Rin1-Abl PPI inh – inhibitors of Rin1-Abl protein binding, primary screen, biochemical, TR-FRET; Tyrosine-protein kinase ABL1 (Homo sapiens) + Ras and Rab interactor 1 (Homo sapiens), …; inhibition, % at 7.35 µM; 360,000 tested, 0.4% active; AID 588664, 2011; in the data active = inhibition above about 5%, passing the limit was not always enough
ARFGAP1 inh conf – ARFGAP1 inhibitor hit confirmation, biochemical, fluorescence polarization, triplicate; shares compounds with ARFGAP1 inhibitor; ARFGAP1-stimulated ARF1 GTP hydrolysis, GDP tracer FP; inhibition, % at 16.5 µM; 890 tested, 30% active; AID 651608, 2012;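 active = average inhibition over triplicates above the hit cutoff set in the earlier primary screen, cut at about 25% in these data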;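 also: 0% = Arfgap1 plus ARF1-GTP with DMSO and 100% = wells lacking Arfgap1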
An asterisk follows results filed as active; x = no result shown. Compounds with a hit are over-represented: about 1.2% of the library has one in this group of screens.

SMILES	ARFGAP1 inhibitor	ASAP1 GAP inh	GalR3 antagonist	Rin1-Abl PPI inh	ARFGAP1 inh conf
Cc1ccc(S(=O)(=O)NCCC(=O)N2CCN(C/C=C/c3ccccc3)CC2)cc1	-5.3	7.6	-3.7	1.4	x
COc1cc(/C=N/NC(=O)c2ccc(Cl)c(S(N)(=O)=O)c2)ccc1OCC(N)=O	44.0*	-8.7	-3.0	-1.6	7.7
CC(=O)c1c(C)nc(Nc2nc3ccccc3s2)nc1C	25.1*	-9.8	-1.1	-0.5	-0.8
Cn1c(Cn2c(=O)sc3ccccc32)nnc1SCc1ccccn1	0.5	-6.9	-3.8	-0.3	x
O=C(/C=C(\Nc1cccc(F)c1)c1ccccc1)c1ccccc1	-2.3	-5.4	-6.6	x	x
CCC(C)N(Cc1ccc(OC)cc1OC)S(=O)(=O)c1cc(Br)ccc1Br (stereo not given)	7.8	-4.3	-8.8	x	x
CN(C)c1ccc(N(C)C)c(C(O)(c2ccccc2)c2ccccc2)c1	-1.4	-9.4	-11.4	x	x
C=CCNc1nc(NCCOC)c2sc(-c3ccccc3)cc2n1	27.7*	0.3	-6.2	-15.5	39.8*
COc1ccc(CC(=O)OCc2cc3ccc(C)cc3[nH]c2=O)cc1	-12.9	1.2	-2.7	-3.4	x
COc1cc(NC(=O)c2ccc(-c3ccc(F)c(F)c3)c3ccoc23)cc(OC)c1OC	2.6	-4.5	-0.9	-5.0	x
Cc1cc(N2CCN(CC(C)(C)O)C[C@H]2C)ccc1N1CCN(CC(C)(C)O)[C@H](C)C1	1.7	-4.1	1.8	x	x
COc1cc(/C=C(\C#N)c2ccccn2)ccc1OCC(=O)Nc1c(Cl)cccc1Cl	29.0*	9.5	-5.3	-3.6	31.1*
COC(=O)c1ccc(N2CCN(C)CC2)c(NC(=O)COc2ccccc2Cl)c1	27.4*	3.5	0.0	0.2	2.3
CC(=O)n1cc(/C=N/NC(=O)c2ccc(Cl)cc2)c2ccccc21	26.8*	2.5	-3.6	-3.8	-2.0
O=P(OC1CCS(=O)(=O)C1)(c1ccccc1)c1ccccc1 (stereo not given)	26.6*	3.2	4.6	1.6	-0.6
Cc1[nH]nc2c1C(c1ccc(F)cc1)N(Cc1ccccc1)C2=O (stereo not given)	2.0	-2.3	-6.4	x	x
CCn1c(C)c(C(C)=O)c(N2CCN(c3ccc(OC)cc3)CC2)nc1=S	40.7*	2.1	1.1	-3.8	2.8
Cc1cc(N2CCNC[C@@H]2C)ccc1N1CCS(=O)(=O)CC1	-14.6	-15.4	-7.1	x	x
Cc1nc2ccc(NC(=O)c3ccc(Cl)c(S(=O)(=O)N(C)c4ccccc4)c3)cc2s1	9.4	3.4	-2.5	5.5	x
O=C(COC(=O)CSc1ccc([N+](=O)[O-])cc1)NCc1cccs1	26.4*	6.7	-1.0	-1.1	8.9
COc1ccc(C(=O)N/C(=C\c2ccccc2)C(=O)NCc2cccnc2)cc1	24.9*	-4.1	-9.6	3.5	1.8
O=C(NNC(=S)NC(=O)C12CC3CC(CC(C3)C1)C2)c1ccncc1	37.5*	-9.9	2.2	-4.7	-1.9
C=C(C)COc1ccc(-c2[nH]ncc2-c2ccc(OC)cc2)c(O)c1	26.1*	-3.2	-5.9	-1.9	7.4
COc1ccc(S(=O)(=O)NCc2cccnc2)cc1OC	-6.4	8.4	8.2	4.3	x
O=C(Cc1c[nH]c2ccccc12)Nc1ccc(Nc2cccnc2)c(-c2ccc(Oc3ccccc3)cc2)c1	17.4	6.4	-8.8	x	x
CCN(CC)C(=O)[C@H]1C[C@@H]2[C@H](C[C@@H](c3ccccc3)[C@H]1C)N(c1ccc(F)cc1)C(=O)N2C/C=C(\C)CCC=C(C)C	3.5	-7.9	0.3	x	x
COc1ccc(-c2cc(NC=O)c3ncc(-c4cccc(C(=O)NCCN(C)C)c4)n3c2)cc1	27.4*	8.3	-6.4	-7.5	26.6*
O=C(COC(=O)CNS(=O)(=O)c1ccc2ccccc2c1)Nc1ccccc1Sc1ccccc1	29.8*	7.5	-2.1	3.4	7.5
COC(=O)C1=C(C)N(Cc2cccc(C(F)(F)F)c2)C(=NCc2ccccc2C(F)(F)F)NC1c1ccc(Cl)cc1 (stereo not given)	4.2	-2.5	-5.2	x	x
